Values joined by “and” are separate entries in the source; they are usually repeats but may differ in a detail not shown here. Identical values can stand only once. One block for each compound: values may come before it.
Tests used:
[1] = test system: Adenylate kinase, muscle isozyme (Rattus norvegicus); assay: Ability of the 0.094 mM compound to inactivate rat muscle adenylate kinase was determined, after exposing enzyme to 1.4 mM levels of ATP activity expressed as % loss of inactivation
[2] = species: Rattus norvegicus; assay: Ability of the 1.42 mM compound to inactivate rat muscle adenylate kinase was determined, after exposing enzyme to 2.2 mM levels of ATP activity expressed as percent loss of inactivation
How it was run: (§1)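 Rat muscle enzyme preincubated at 22 °C with the 1:1 Mg2+ complex of the derivative, alone or with added AMP or ATP. Aliquots were assayed at intervals in the coupled system containing 1 mM ATP, alongside controls lacking the derivative. Half-time of inactivation was taken from pseudo-first-order plots, or % activity loss at 5–6 h was reported.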

[3] = test system: Adenylate kinase, muscle isozyme (Rattus norvegicus); assay: Ability of the 1.14 mM compound to inactivate rat muscle adenylate kinase was determined, after exposing enzyme to 0 mM levels of MgATP, activity expressed as percent loss of inactivation
[4] = species: Rattus norvegicus; assay: Ability to inhibit rat adenylate kinase III, activity expressed as half-maximal velocity; assay type: ADME
How it was run: (§2)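 Coupled spectrophotometric assay (pyruvate kinase/lactate dehydrogenase, NADH oxidation) in 0.1 M Tris-HCl pH 7.6 with 2 mM MgSO4, 0.12 M KCl, 0.31 mM PEP, 0.38 mM NADH and 0.25 mM AMP. Derivatives were added as 1:1 Mg complexes. KM was obtained from linear Lineweaver-Burk plots using five or more substrate levels spanning 0.5–4.0 × KM. Inhibition was typed as competitive or noncompetitive versus ATP.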

[5] = molecular target: T1, GTP:AMP phosphotransferase AK3, mitochondrial (Rattus norvegicus, UniProt P29411); assay: Ability to inhibit rat adenylate kinase III, activity expressed as Inhibition constant
How it was run: as §2

[6] = species: Rattus norvegicus; assay: Ability to inhibit rat adenylate kinase II, activity expressed as half-maximal velocity; assay type: ADME; details: in vitro
How it was run: as §2

[7] = species: Rattus norvegicus; assay: Ability to inhibit rat adenylate kinase II, activity expressed as Maximum velocity; assay type: ADME
How it was run: as §2

[8] = species: Rattus norvegicus; assay: Ability to inhibit rat adenylate kinase III, activity expressed as Maximum velocity; assay type: ADME; details: in vitro
How it was run: as §2

[9] = test system: Escherichia coli; assay: Ability to inhibit Escherichia coli adenylate kinase II, activity expressed as Maximum velocity; assay type: ADME; details: in vitro
How it was run: as §2

[10] = molecular target: T1, GTP:AMP phosphotransferase AK3, mitochondrial; assay: Ability to inhibit rat adenylate kinase III, activity expressed as Inhibition constant; Competitive inhibition
How it was run: as §2

[11] = test system: Escherichia coli; assay: Ability of 13.2 mM compound to inactivate Escherichia coli adenylate kinase was determined, after exposing enzyme to 10.7 mM levels of MgATP after 6 hr at 22 degree C
How it was run: (§3)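 E. coli B enzyme, partially purified 27-fold (fraction IV), exposed 6 h at 22 °C, pH 7.6, to the Mg2+ 1:1 complex of the ATP derivative in the Tris/MgSO4/KCl reaction buffer, with or without MgATP. Aliquots withdrawn at intervals and assayed spectrophotometrically with 1 mM ATP. Activity was compared with controls lacking the derivative. Read-out is % inactivation after 6 h.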

[12] = test system: Escherichia coli; assay: Ability of 13.2 mM compound to inactivate Escherichia coli adenylate kinase was determined, after exposing enzyme to 0 mM levels of MgATP after 6 hr at 22 degree C
How it was run: as §3

[13] = test system: Escherichia coli; assay: Ability to inactivate Escherichia coli adenylate kinase after exposing enzyme to 0 mM levels of MgATP at concentration of 8.1 mM, pH 7.6
How it was run: as §3

[14] = molecular target: Adenylate kinase (Escherichia coli) (UniProt P69441); assay: Ability of the 9 mM compound to inactivate adenylate kinase was determined, after exposing enzyme to 0 mM levels of MgATP in 6 h at 22 degree C
[15] = molecular target: Adenylate kinase 2, mitochondrial (Rattus norvegicus, UniProt P29410); assay: Ability to inhibit rat adenylate kinase II, activity expressed as Inhibition constant
How it was run: as §2

[16] = test system: Escherichia coli; assay: Ability to inhibit Escherichia coli adenylate kinase II activity expressed as half maximal velocity; assay type: ADME, organism-based; details: in vivo
How it was run: (§4)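 E. coli B adenylate kinase, partially purified 27-fold (streptomycin, ammonium sulfate fractionation, DEAE-cellulose; fraction IV). ATP derivatives tested as 1:1 Mg²⁺ complexes as phosphate donor. Coupled PK/LDH NADH-oxidation spectrophotometric assay in 0.1 M Tris-HCl pH 7.6 with 2 mM MgSO₄, 0.12 M KCl, 0.31 mM PEP, 0.38 mM NADH and 0.25 mM AMP. Constants came from linear Lineweaver-Burk plots of initial velocity, using ≥5 substrate levels across 0.5–4.0 × KM.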

[17] = test system: Escherichia coli; assay: Ability to inhibit Escherichia coli adenylate kinase II activity expressed as Maximum velocity; assay type: ADME
How it was run: as §4

[18] = test system: Escherichia coli; assay: Ability to inactivate Escherichia coli adenylate kinase after exposing enzyme to 0 mM levels of MgATP at concentration of 13.5 mM, pH 7.6
How it was run: as §3

[19] = test system: Escherichia coli; assay: Ability to inactivate Escherichia coli adenylate kinase after exposing enzyme to 0 mM levels of MgATP at concentration of 4.5mM, pH 7.6 for 6 h; assay type: functional
How it was run: as §3

[20] = species: Rattus norvegicus; assay: Ability of the 1.10 mM compound to inactivate rat muscle adenylate kinase was determined, after exposing enzyme to 2.2 mM levels of ATP activity expressed as percent loss of inactivation
How it was run: as §1

[21] = molecular target: Adenylate kinase 2, mitochondrial (Rattus norvegicus) (UniProt P29410); assay: Ability to inhibit rat adenylate kinase II, […]
How it was run: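 Rat adenylate kinase isozyme II. ATP derivatives were used as 1:1 Mg²⁺ complexes and varied against ATP as phosphate donor. Coupled PK/LDH NADH-oxidation spectrophotometric assay in 0.1 M Tris-HCl pH 7.6 with 2 mM MgSO₄, 0.12 M KCl, 0.31 mM PEP, 0.38 mM NADH and 0.25 mM AMP. Inhibition type was assigned as competitive or noncompetitive with respect to ATP from initial-velocity kinetics.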

[22] = test system: Escherichia coli; assay: Ability to inactivate Escherichia coli adenylate kinase after exposing enzyme to 0 mM levels of MgATP at concentration of 11.8 mM, pH 7.6
How it was run: as §3

[23] = molecular target: Adenylate kinase (Escherichia coli) (UniProt P69441); assay: Ability to inhibit Escherichia coli adenylate kinase II activity expressed as half maximal velocity
[24] = molecular target: Adenylate kinase (Escherichia coli) (UniProt P69441); assay: Ability to inactivate adenylate kinase was determined, after exposing enzyme to mM levels of MgATP at pH 7.6
[25] = species: Rattus norvegicus; assay: Ability of to inactivate rat muscle adenylate kinase was determined activity expresses as Percent loss of inactivation
How it was run: as §1

[26] = test system: Escherichia coli; assay: Ability to inactivate adenylate kinase was determined, after exposing enzyme to mM levels of MgATP at pH 7.6 at a concentration of 9.7
How it was run: as §3

[27] = test system: Escherichia coli; assay: Ability to inactivate adenylate kinase was determined, after exposing enzyme to mM levels of MgATP at pH 7.6 at a concentration of 26.0
How it was run: as §3

[28] = test system: Escherichia coli; assay: Ability to inactivate adenylate kinase was determined, after exposing enzyme to mM levels of MgATP at pH 7.6 at a concentration of 9.9
How it was run: as §3

[29] = test system: Escherichia coli; assay: Ability inactivate Escherichia coli adenylate kinase was determined, after exposing enzyme to mM levels of MgATP at pH 7.6
How it was run: as §3

Loss of inactivation [1]: 30%
Structure (SMILES): O=C(CI)NCCCCCCCCNc1ncnc2c1ncn2C1O[C@H](CO)[C@@H](O)[C@H]1O (stereo partly drawn)

Loss of inactivation [2]: 0%
Structure (SMILES): O=C(CI)NCCCC(=O)NCCCCCCNc1ncnc2c1ncn2[C@@H]1O[C@H](COP(=O)(O)OP(=O)(O)OP(=O)(O)O)[C@@H](O)[C@H]1O

Loss of inactivation [3]: 0%
Structure (SMILES): CC(=O)NCCCCCCCCNc1ncnc2c1ncn2C1O[C@H](COP(=O)(O)O)[C@@H](O)[C@H]1O (stereo partly drawn)

Km [4]: 400 µM | Ki [5]: 5900 µM | Km [6]: 1600 µM | Vmax [7]: 5% | Vmax [8]: 2%
Structure (SMILES): O=C(CI)NCCNc1ncnc2c1ncn2[C@@H]1O[C@H](COP(=O)(O)OP(=O)(O)OP(=O)(O)O)[C@@H](O)[C@H]1O

Vmax [9]: 0%
Structure (SMILES): NCCCCCCNc1nc2c(N)ncnc2n1C1O[C@H](COP(=O)(O)OP(=O)(O)OP(=O)(O)O)[C@@H](O)[C@H]1O (stereo partly drawn)

Km [4]: 400 µM | Ki [10]: 6200 µM | Inactivation [11]: 36% | Inactivation [12]: 37% | Km [6]: 1000 µM | Vmax [7]: 21% | Vmax [8]: 9%
Structure (SMILES): O=C(CI)NCCCCCNc1ncnc2c1ncn2[C@@H]1O[C@H](COP(=O)(O)OP(=O)(O)OP(=O)(O)O)[C@@H](O)[C@H]1O

Inactivation [13]: 4%
Structure (SMILES): O=C(CI)NCCCCCCC(=O)NCCCCCCNc1ncnc2c1ncn2[C@@H]1O[C@H](COP(=O)(O)OP(=O)(O)OP(=O)(O)O)[C@@H](O)[C@H]1O

Inactivation [14]: 2%
Structure (SMILES): O=C(CI)NCCCCNc1ncnc2c1ncn2[C@@H]1O[C@H](COP(=O)(O)OP(=O)(O)OP(=O)(O)O)[C@@H](O)[C@H]1O

Ki [15]: 300 µM
Structure (SMILES): Nc1ncnc2c1nc(NCCCCCCNC(=O)CI)n2[C@@H]1O[C@H](COP(=O)(O)OP(=O)(O)OP(=O)(O)O)[C@@H](O)[C@H]1O

Vmax [9]: 0%
Structure (SMILES): CC(=O)NCCCCCCNc1nc2c(N)ncnc2n1C1O[C@H](COP(=O)(O)OP(=O)(O)OP(=O)(O)O)[C@@H](O)[C@H]1O (stereo partly drawn)

Structure (SMILES): Nc1ncnc2c1ncn2[C@@H]1O[C@H](COP(=O)(O)OP(=O)(O)OP(=O)(O)O)[C@@H](O)[C@H]1O [ADENOSINE TRIPHOSPHATE]
Km [4]: 90 µM | Km [16]: 60 µM | Vmax [17]: 100% | Km [6]: 90 µM | Vmax [7]: 100% | Vmax [8]: 100%

Inactivation [18]: 5%
Structure (SMILES): O=C(CI)NCCCCCC(=O)NCCCCNc1ncnc2c1ncn2[C@@H]1O[C@H](COP(=O)(O)OP(=O)(O)OP(=O)(O)O)[C@@H](O)[C@H]1O

Loss of inactivation [20]: 20%
Structure (SMILES): O=C(CI)NCCCCCCCNc1ncnc2c1ncn2[C@@H]1O[C@H](COP(=O)(O)OP(=O)(O)OP(=O)(O)O)[C@@H](O)[C@H]1O
Inactivation [19]: 7%

Structure (SMILES): NC(=O)CI
Loss of inactivation [21]: 0%

Inactivation [22]: 0%
Structure (SMILES): CN(CCCN(C)C(=O)CCCNc1ncnc2c1ncn2[C@@H]1O[C@H](COP(=O)(O)OP(=O)(O)OP(=O)(O)O)[C@@H](O)[C@H]1O)C(=O)CCCNC(=O)CI

Vmax [9]: 0%
Structure (SMILES): CN(CCCN(C)C(=O)CCCCNc1ncnc2c1ncn2[C@@H]1O[C@H](COP(=O)(O)OP(=O)(O)OP(=O)(O)O)[C@@H](O)[C@H]1O)C(=O)CCCCNC(=O)OCc1ccccc1

Inactivation [23]: 0% | Ki [10]: 2200 µM | Ki [15]: 1800 µM | Vmax [7]: 0% | Vmax [8]: 0%
Structure (SMILES): CN(CCCCCCN(C)c1ncnc2c1ncn2[C@@H]1O[C@H](COP(=O)(O)OP(=O)(O)OP(=O)(O)O)[C@@H](O)[C@H]1O)C(=O)CCCCCCNC(=O)CI

Inactivation [23]: 1% | Ki [10]: 2400 µM | Ki [15]: 1900 µM | Vmax [7]: 0% | Vmax [8]: 0%
Structure (SMILES): CN(CCCCCCN(C)c1ncnc2c1ncn2[C@@H]1O[C@H](COP(=O)(O)OP(=O)(O)OP(=O)(O)O)[C@@H](O)[C@H]1O)C(=O)CCCCCNC(=O)CI

Km [4]: 1100 µM | Inactivation [24]: 12% | Km [6]: 400 µM | Vmax [7]: 5% | Vmax [8]: 6%
Structure (SMILES): O=C(CI)NCCCCCCCCNc1ncnc2c1ncn2[C@@H]1O[C@H](COP(=O)(O)OP(=O)(O)OP(=O)(O)O)[C@@H](O)[C@H]1O

Loss of inactivation [25]: 8% | Inactivation [26]: 25% | Inactivation [27]: 46% and 47% | Inactivation [28]: 25%
Structure (SMILES): O=C(CI)NCCCCCCNc1ncnc2c1ncn2[C@@H]1O[C@H](COP(=O)(O)OP(=O)(O)OP(=O)(O)O)[C@@H](O)[C@H]1O

Ki [10]: 2100 µM | Ki [15]: 1600 µM | Vmax [17]: 0% | Inactivation [29]: 2% | Vmax [7]: 0% | Vmax [8]: 0%
Structure (SMILES): CN(CCCCN(C)c1ncnc2c1ncn2[C@@H]1O[C@H](COP(=O)(O)OP(=O)(O)OP(=O)(O)O)[C@@H](O)[C@H]1O)C(=O)CCCCCCNC(=O)CI

Vmax [9]: 0%
Structure (SMILES): NCCCCCNc1ncnc2c1ncn2C1O[C@H](COP(=O)(O)OP(=O)(O)OP(=O)(O)O)[C@@H](O)[C@H]1O (stereo partly drawn)
